From BindingDB's records for doi:10.1021/jm010408m (University of Missouri-Columbia, 2002) come the findings set out here.

pIC50: −log10 of the molar value.

Melanocyte-stimulating hormone receptor, sequence (Q01727 whole entry): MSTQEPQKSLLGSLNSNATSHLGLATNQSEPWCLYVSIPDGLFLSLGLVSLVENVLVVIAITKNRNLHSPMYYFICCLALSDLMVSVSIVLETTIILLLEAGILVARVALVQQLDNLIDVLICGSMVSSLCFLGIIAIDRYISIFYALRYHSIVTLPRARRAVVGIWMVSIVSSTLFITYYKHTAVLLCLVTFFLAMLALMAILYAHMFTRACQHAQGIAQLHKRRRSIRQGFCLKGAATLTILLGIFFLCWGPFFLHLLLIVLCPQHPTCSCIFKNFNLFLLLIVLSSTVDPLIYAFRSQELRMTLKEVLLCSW

The assay concerns the target Melanocyte-stimulating hormone receptor (Mus musculus, UniProt Q01727). The assay can be described thus: In vitro binding affinity for the melanoma receptor was determined in the murine melanoma B16/F1 cell line. The essentials: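 Competitive displacement on B16/F1 cells seeded at 0.2 million/well and attached overnight. They were rinsed twice with PBS/0.2% BSA and lysed in 1.0 M NaOH. Cell-bound radioactivity was counted and IC50 fitted.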
In turn, `CC(=O)NC(CCCCNC(=O)CN1CCN(CC(=O)O)CCN(CC(=O)O)CCN(CC(=O)O)CC1)C(=O)NC1[S][ReH]23([OH])[S]C(C(=O)NC(CCCCNC(=O)OCc4ccccc4)C(=O)N4CCCC4C(=O)NC(C(N)=O)C(C)C)NC(=O)C(Cc4c[nH]c5ccccc45)NC(=O)C(CCCNC(=N)N)NC(=O)[C@H](Cc4ccccc4)NC(=O)C(Cc4cnc[nH]4)NC(=O)C(CCC(=O)O)NC(=O)C([S]2)[N]3C1=O` (stereo partly drawn) [Ac-Lys(DOTA)-ReCCEHdFRWCKPV-NH2] gave a pIC50 of 8.48. On to `CC(C)C(NC(=O)C1CCCN1C(=O)C(CCCCN)NC(=O)C1NC(=O)C(Cc2c[nH]c3ccccc23)NC(=O)C(CCCNC(=N)N)NC(=O)[C@H](Cc2ccccc2)NC(=O)C(Cc2cnc[nH]2)NC(=O)C(CCC(=O)O)NC(=O)C2[S][ReH]3([OH])([S]1)[S]C(NC(=O)CN1CCN(CC(=O)O)CCN(CC(=O)O)CCN(CC(=O)O)CC1)C(=O)[N]23)C(N)=O` (stereo partly drawn) [DOTA-ReCCEHdFRWCKPV-NH2], for which the pIC50 was 8.92. On to `CC(C)C(NC(=O)C1CCCN1C(=O)C(CCCNC(=N)N)NC(=O)C1NC(=O)C(Cc2c[nH]c3ccccc23)NC(=O)C(CCCNC(=N)N)NC(=O)[C@H](Cc2ccccc2)NC(=O)C(Cc2cnc[nH]2)NC(=O)C(CCC(=O)O)NC(=O)C2[S][ReH]3([OH])([S]1)[S]C(NC(=O)CN1CCN(CC(=O)O)CCN(CC(=O)O)CCN(CC(=O)O)CC1)C(=O)[N]23)C(N)=O` (stereo partly drawn) [DOTA-ReCCEHdFRWCRPV-NH2], for which the pIC50 was 8.68. This pIC50 is 0.24 log units lower than that of the molecule before.

Broadly, the pIC50 is −log10 of the IC50, conventionally taken in molar units. A lower pIC50 goes with a large IC50.
